Assay outcomes as filed in PubChem BioAssay.
SKBR3 24h inh = SK-BR-3 proliferation inhibitors. SK-BR-3 viability, CellTiter-Glo ATP luminescence, 24 h; stronger effect = lower value. viability, % at 10 µM. 41,000 tested, 0.47% active;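 active means viability at or below the median of all test compounds minus 3 SD, in both replicates if run twice, cut at about 45% in these data; inconclusive means duplicate replicates that disagree with each other; inactive means viability above that cutoff in every replicate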;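 further: 100% = median untreated cell wells and 0% = median positive control drug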
HEK293 NFkB inh = lowers PMA/ionomycin-induced NF-kB signal in HEK293 cells; HEK-293 NF-kB luciferase reporter, luminescence; inhibition, % at 3 µM; 62,000 tested, 0.21% active; AID 465;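 active means inhibition above the mean of all tested compounds plus 3 SD, cut at about 40% in these data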;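 further: 0% = stimulated DMSO wells and 100% = 10 µM reference inhibitor 5653914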
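System – HEK-293 cells with stable firefly luciferase reporter driven by four HIV NF-kB elements · Doses – one dose, 3 µM · Schedule – 1 h compound pre-incubation, 16 h PMA/ionomycin at 37 °C · Technique – luminescence from luciferase substrate reagent · Measure – percent inhibition normalized per plate to DMSO and reference-inhibitor controls · Replicates – tested once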
Jurkat tox 60K = cytotoxicity toward Jurkat cells | Jurkat E6.1 viability, ATP luminescence, 48 h | inhibition, % at 4 µM | 56,000 tested, 1.2% active | AID 463;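 active means inhibition above the mean inhibition of all tested compounds plus 3 SD, cut at about 28% in these data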
HER2 expr 66K = Her2 kinase expression inhibition. P04626. HER2 level % of control, % at 10 µM. 65,000 tested, 0.69% active. SKBR-3 HER2 protein level, AlphaScreen, 18-24 h; stronger effect = lower value;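 active means HER2 level under 5% of the carrier-only control; inconclusive means no clear call, values can overlap the other calls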;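 further: 100% = DMSO carrier and 0% = 500 nM PU-H71 HSP90 inhibitor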
Target sequence (P04626 whole entry, looked up): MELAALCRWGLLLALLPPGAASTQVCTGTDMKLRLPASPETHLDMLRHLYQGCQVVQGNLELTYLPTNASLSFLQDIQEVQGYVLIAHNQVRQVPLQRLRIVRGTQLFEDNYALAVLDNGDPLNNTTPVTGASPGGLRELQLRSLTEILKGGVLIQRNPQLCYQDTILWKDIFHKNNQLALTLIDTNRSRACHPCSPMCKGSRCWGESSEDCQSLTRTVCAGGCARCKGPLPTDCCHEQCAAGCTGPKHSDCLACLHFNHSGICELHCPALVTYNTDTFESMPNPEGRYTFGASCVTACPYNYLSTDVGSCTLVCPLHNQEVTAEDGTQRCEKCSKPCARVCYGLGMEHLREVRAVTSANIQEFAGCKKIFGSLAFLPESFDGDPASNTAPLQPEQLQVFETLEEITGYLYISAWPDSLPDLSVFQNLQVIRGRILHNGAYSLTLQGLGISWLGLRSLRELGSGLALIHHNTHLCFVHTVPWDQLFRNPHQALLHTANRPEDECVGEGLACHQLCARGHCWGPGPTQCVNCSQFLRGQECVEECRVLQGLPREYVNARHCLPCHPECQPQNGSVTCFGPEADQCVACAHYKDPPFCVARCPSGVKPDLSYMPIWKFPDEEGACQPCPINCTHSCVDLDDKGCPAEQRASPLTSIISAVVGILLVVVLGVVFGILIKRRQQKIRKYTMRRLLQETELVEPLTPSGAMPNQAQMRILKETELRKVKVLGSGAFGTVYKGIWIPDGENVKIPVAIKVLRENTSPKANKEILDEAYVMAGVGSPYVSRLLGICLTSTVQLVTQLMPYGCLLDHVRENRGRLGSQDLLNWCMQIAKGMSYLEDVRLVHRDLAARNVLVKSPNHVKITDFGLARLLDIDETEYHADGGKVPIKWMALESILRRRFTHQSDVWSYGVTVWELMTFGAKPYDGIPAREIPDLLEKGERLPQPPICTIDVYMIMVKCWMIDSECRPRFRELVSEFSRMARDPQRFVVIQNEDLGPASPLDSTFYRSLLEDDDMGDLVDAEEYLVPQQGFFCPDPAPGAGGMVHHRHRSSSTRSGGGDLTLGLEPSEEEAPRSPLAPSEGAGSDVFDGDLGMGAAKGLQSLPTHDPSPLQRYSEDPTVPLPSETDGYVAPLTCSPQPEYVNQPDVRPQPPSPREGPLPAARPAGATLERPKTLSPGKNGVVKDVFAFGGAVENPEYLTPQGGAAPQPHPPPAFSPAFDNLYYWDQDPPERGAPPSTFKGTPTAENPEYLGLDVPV
mHtt clearance = compounds clearing mutant huntingtin protein. 47,000 tested, 0.42% active. HeLa Exon1htt(103Q)mCFP, aggregate imaging; zero = plate's median compound well. inhibition, % at 1.5 µM. AID 853;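 active means inhibition of aggregate fluorescence above about 70%, also judged a hit by eye on the cell image, limit read from the data, passing the limit was not always enough; inconclusive means no rule stated for this call; inactive means not judged a hit on image review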;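 further: cells exposed to compound for three days before fixation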
* = called active by the depositor; u = inconclusive; x = no result shown. Compounds with a hit are over-represented: about 1.9% of the library has one in this group of screens.

SMILES | SKBR3 24h inh | HEK293 NFkB inh | Jurkat tox 60K | HER2 expr 66K | mHtt clearance
COc1cc(C(=O)N2CCN(c3cc(Cl)ccc3Cl)CC2)cc(OC)c1OC | x | 42.7* | 60.6* | 57.9 | x
CC1CN(CC(=O)N2CCc3[nH]c4ccccc4c3C2)CC(C)O1 (configuration not stated) | 74.4 | 13.0 | -8.2 | 107.2 | x
Oc1ccc(N2CCN(C(c3cccs3)c3nnnn3CCc3ccccc3)CC2)cc1 (configuration not stated) | 100.8 | 0.3 | -2.3 | 99.9 | -19.2
COc1ccccc1-c1cc(C(F)(F)F)nc(N2CCCC2)n1 | 66.2 | 13.7 | x | 123.7 | -11.2
O=C(CN1C(=O)c2ccccc2S1(=O)=O)N1CCN(Cc2ccc3c(c2)OCO3)CC1 | 39.7* | -13.9 | 1.3 | 85.2 | 32.2
CN1/C(=C/C(=O)c2nc(S(C)(=O)=O)ncc2Cl)C(C)(C)c2ccccc21 | x | 20.7 | 101.6* | -15.3* | x
COc1ccc(N(CC(=O)O)S(=O)(=O)c2cccnc2)cc1 | 84.6 | 1.7 | -12.4 | 95.8 | 71.2*
COc1ccccc1-c1cc(C(=O)Nc2cc(C)on2)no1 | 70.4 | 9.2 | 24.1 | 75.9 | u
O=C1C(=O)N(CCCn2ccnc2)C(c2cccnc2)/C1=C(/O)c1ccc(Cl)cc1 (configuration not stated) | 115.0 | 12.1 | 4.9 | 102.0 | x
Cc1ccc(Oc2ccccc2)c(NC=O)c1 | 36.0* | 4.3 | x | 108.5 | x
CCOC(=O)c1[nH]c(C)c(C(=O)Nc2ccccc2C)c1C | x | 15.6 | 78.6* | 74.5 | x
CCOc1ccc(Nc2cc(C)nc(-n3nc(C)cc3C)n2)cc1 | 85.6 | 19.4 | 99.2* | 40.0 | x
CCN(CC)C(=O)c1csc(Nc2ccc(C)cc2)n1 | 38.2* | 5.3 | 1.9 | -19.6* | x
CCCCOC(=O)C(C#N)c1nc2ccccc2nc1N1CCN(Cc2ccc3c(c2)OCO3)CC1 (configuration not stated) | 78.4 | 15.4 | 1.1 | -54.8* | x
COC(=O)c1nn2c(C(F)(F)F)cc(-c3ccc(Br)o3)nc2c1Br | 88.1 | x | x | 110.1 | x
CC1CC(C)CN(CC(=O)N2CCc3[nH]c4ccccc4c3C2)C1 (configuration not stated) | 42.9* | 4.3 | 4.7 | 117.3 | x
COc1ccccc1-c1cc(C(F)(F)F)nc(N2CCCCC2)n1 | x | x | x | x | 21.8
O=C(NC1CC1)c1nc2c(nnn2Cc2ccccc2Cl)c(=O)[nH]1 | x | x | x | x | -34.2
COc1ccc(S(=O)(=O)N(CC(=O)O)c2ccccc2)cc1 | 81.4 | 0.0 | -0.8 | 78.7 | -10.1
CCc1ccc(CCC(=O)Nc2sc3c(c2C#N)CCCC3)o1 | 99.8 | 25.9 | 89.0* | 82.0 | -3.4
CCOC(=O)C1=C(N)n2c(s/c(=C\c3ccco3)c2=O)=C(C(=O)OCC)C1c1ccco1 (configuration not stated) | 108.6 | 17.5 | 60.7* | 52.4 | 32.6
CNc1nc(C)cc(C)c1S(=O)(=O)c1ccc(Cl)cc1 | x | x | x | x | -42.3
Cc1sc2nc3n(c(=O)c2c1C)NC(=O)CC3 | 88.6 | 9.8 | -3.3 | 100.8 | x
CCOc1ccc(N2C(=O)CC(N)C2=O)cc1 (configuration not stated) | 110.3 | x | x | 153.4 | -21.6
CCOC(=O)c1[nH]c(C)c(C(=O)Nc2cc(Cl)ccc2C)c1C | x | 28.3 | 88.3* | 82.2 | x
SMILES | SKBR3 24h inh | HEK293 NFkB inh | Jurkat tox 60K | HER2 expr 66K | mHtt clearance
COc1ccc(S(=O)(=O)O/N=C2\CCCc3ccccc32)cc1 | x | x | x | x | -9.8
CCOC(=O)c1[nH]c(C)c(C(=O)Nc2ccc(C)c(Cl)c2)c1C | x | 8.3 | 5.5 | 86.0 | -0.4
O=C(NCCSc1c[nH]c2ccccc12)c1ccc(Br)o1 | x | 13.0 | 37.8* | 59.0 | 5.2
O=C(/C=C\Nc1cccc(F)c1)c1ccc2c(c1)OCO2 | x | -29.3 | -9.0 | 61.9 | 83.6*
COc1ccc(-c2nc(NC(=O)C3CCN(c4nc5ccccc5o4)CC3)sc2C)cc1 | x | 18.0 | 18.2 | 71.9 | 30.8
O=S(=O)(NCc1ccc2c(c1)OCO2)c1cccc2cccnc12 | 100.4 | 10.8 | 0.9 | 99.7 | -25.1
COc1ccccc1-c1cc(C(F)(F)F)nc(S(=O)(=O)CCCC(=O)NC(C)C)n1 | 91.3 | 20.6 | -0.3 | -12.9* | x
CC(C)NS(=O)(=O)c1ccc(OCC(=O)N2CCCC2)cc1 | x | x | x | x | -16.3
O=C(NCCOC(=O)C1COc2ccccc2O1)c1cccnc1 (configuration not stated) | x | -2.5 | -7.4 | 190.4 | 20.3
O=C(CCn1[nH]c(=O)c2ccccc2c1=O)OC1CCCCC1 | 82.2 | 11.6 | -6.8 | -23.5* | 29.8
COc1ccc(N2CCN(CCCNC(=O)c3cc4sccc4n3C)CC2)cc1 | x | 19.8 | 6.2 | 124.0 | -1.0
CCOC(=O)C1CCN(C(=O)c2cc3c(-c4ccc(OC)c(OC)c4)nn(C)c3s2)CC1 | x | -3.0 | 5.2 | 118.2 | 66.7
COc1ccc2c(c1[N+](=O)[O-])CCC/C2=N/OC(=O)c1ccccc1SC | x | x | x | x | 18.9
Cc1cc(N2CCN(C3CCCC3)CC2)n2nc(C)c(-c3ccccc3)c2n1 | 93.3 | 7.9 | -4.8 | 167.6 | x
CCOC(=O)C1=C(N)n2c(s/c(=C\c3ccco3)c2=O)=C(C(=O)OC(C)C)C1c1ccco1 (configuration not stated) | 74.6 | x | x | 99.5 | x
COc1cc(SC)ccc1C(=O)Nc1ccon1 | 93.0 | -0.3 | 2.6 | 90.4 | 73.3*
Cc1ccccc1S(=O)(=O)Cc1ccc(C(=O)N2CCN(c3cccc(C)c3C)CC2)o1 | x | 27.8 | 93.4* | 49.4 | x
CCOc1cc(N2CCOCC2)c(OCC)cc1NC(=O)CCS(=O)(=O)c1ccc(Cl)cc1 | x | 10.8 | -3.7 | 103.6 | x
CC(C)c1cc(C(=O)Nc2sc3c(c2C#N)CCC3)no1 | 80.5 | 17.1 | 68.8* | 89.2 | 18.4
Cc1cc(NC(=O)CS(=O)(=O)c2cn(Cc3ccccc3Cl)c3ccccc23)no1 | 34.5* | 15.4 | x | 93.9 | x
Cc1ccccc1C(=O)N1CCN(c2ccccn2)CC1 | x | x | x | x | -4.3
CCNC(=O)/C(=C/c1ccc2c(c1)OCO2)NC(=O)c1ccc(Br)cc1 | x | x | x | x | -25.2
Cc1cc(CN2CCOCC2)c(O)c(C2(C)CCCCC2)c1 | 89.4 | -2.5 | 2.8 | 117.5 | 12.9
Nc1c(C(=O)NCc2ccc3c(c2)OCO3)c2nc3ccccc3nc2n1CCCN1CCOCC1 | 107.0 | 15.5 | 4.9 | 3.8* | x
COc1ccc2c(c1)C(C)=CC(C)(C)N2C(=O)CSc1nnc(-c2ccc(C)cc2)o1 | x | 10.2 | -2.4 | x | 29.1
SMILES | SKBR3 24h inh | HEK293 NFkB inh | Jurkat tox 60K | HER2 expr 66K | mHtt clearance
CCOC(=O)CSc1nnc(-c2ccc(OC)cc2OC)o1 | 95.5 | 2.4 | 1.3 | 101.9 | x
O=C(Nc1ccc2c(c1)OCO2)c1cccc(F)c1 | 83.2 | -1.3 | 4.3 | 93.3 | -1.6
CCOC(=O)c1c(C)c(C(=O)Nc2ccc3c(c2)OCCO3)c(C)n1C | x | 12.9 | -0.6 | 139.7 | x
Nc1cc2c(cc1C(=O)c1ccc(Cl)cc1)OCCO2 | x | x | x | x | 1.5
CCOC(=O)c1ccc(NCc2ccc3c(c2)OCO3)cc1 | 43.1* | 6.0 | 4.5 | 97.0 | x
CCOc1ccc(N2C(=O)CC(Sc3nc(C)cc(C)c3C#N)C2=O)cc1 (configuration not stated) | 86.4 | 4.2 | -4.3 | -9.9* | x
O=C(c1ccc2c(c1)N(Cc1ccccc1)CCS2)N1CCCCC1 | x | x | x | x | -14.4
CCc1nnc(NS(=O)(=O)c2ccc(N3C(=O)C4CC=C(Cl)CC4C3=O)cc2)s1 (configuration not stated) | 100.8 | 2.4 | -5.0 | x | x
Nc1cc(Cl)ccc1Oc1ccccc1 | 99.5 | 19.8 | 0.6 | 87.9 | -21.7
